Only some compounds are listed: those with a hit (about 1.2% of all), similar ones and a draw of the others.
SR-BI uptake up = activators of SR-BI mediated HDL lipid uptake | CHO ldlA[mSR-BI] cells, DiI-HDL uptake fluorescence, 3 h; 100 = double the neutral-control signal | activation, % at 12.5 µM | hit rate 0.096% among 320,000 | AID 504775;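 active means mean replicate activation of at least 60% and every replicate at or above 60%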;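 further: 0% = median plate neutral-control signal and 100% = twice that signal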
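material = CHO ldlA[mSR-BI] cells | medium = Ham's F12 with 0.5% BSA, HEPES 25 mM, pH 7.4 | reagent = fluorescent DiI-HDL, 10 µg/mL final | compound dosing = single-point compound dose | incubation = 3 h, 37 °C | measured by = bottom-read fluorescence, 550/595 nm | measure = HDL uptake via cellular fluorescence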
SR-BI DiI inh = blocks mouse SR-BI lipid uptake from DiI-HDL; ldlA[mSR-BI] CHO cells, DiI-HDL uptake fluorescence, 3 h; inhibition, % at 12.5 µM; hit rate 0.96% among 320,000;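 active means mean replicate inhibition of at least 70% and a set share of replicates each scoring 70 or more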;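 further: 0% = median of neutral control wells and 100% = median of positive control wells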
Target sequence (Q61009 whole entry, looked up): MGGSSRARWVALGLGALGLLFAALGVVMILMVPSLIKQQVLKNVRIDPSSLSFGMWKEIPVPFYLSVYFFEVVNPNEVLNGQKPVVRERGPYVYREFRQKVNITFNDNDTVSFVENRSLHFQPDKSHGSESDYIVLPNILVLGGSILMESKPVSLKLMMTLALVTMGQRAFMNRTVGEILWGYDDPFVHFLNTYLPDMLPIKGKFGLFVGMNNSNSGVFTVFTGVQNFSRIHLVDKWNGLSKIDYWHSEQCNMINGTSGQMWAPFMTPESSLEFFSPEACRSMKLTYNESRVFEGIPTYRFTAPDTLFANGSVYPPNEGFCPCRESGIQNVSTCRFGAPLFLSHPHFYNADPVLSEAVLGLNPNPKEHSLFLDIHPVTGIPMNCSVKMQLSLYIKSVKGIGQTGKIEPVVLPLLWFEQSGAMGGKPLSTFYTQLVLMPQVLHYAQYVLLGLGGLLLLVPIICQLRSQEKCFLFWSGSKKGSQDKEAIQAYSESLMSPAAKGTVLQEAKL
CaV13 ICDI inh = Disruptors of the CACNA1D IQ motif to Ca2+-dependent inactivation inhibitor domain association, primary screening, Förster resonance energy transfer in intact living … | HEK cells, CFP/YFP FRET ICDI-IQ, plate reader, 10 min; percent FRET-ratio fall versus neutral wells | inhibition, % at 12.3 µM | hit rate 0.098% among 340,000;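 active means mean replicate inhibition of at least 30% and at least 1% of replicates passing that level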;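 further: 0% = median of the neutral control wells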
Efflux pump mplx = blocks antifungal efflux pumps in multiplex yeast assay | S. cerevisiae Candida pump triplex, Nile Red efflux | inhibition, % at 10 µM | hit rate 0.44% among 330,000 | AID 485275;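 active means plate passing quality check with inhibition over a set limit, or well fluorescence over plate mean plus 4 SD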;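 further: Nile Red retained in pooled yeast measured as flow cytometry median fluorescence; 0% = buffer negative control and 100% = Enniatin B positive control; higher means more Nile Red kept so more efflux inhibition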
FN deposition inh = fibronectin deposition inhibition; hit rate 0.086% among 350,000; inhibition, % at 12.6 µM; AH1F fibroblasts, Alexa488-fibronectin deposition fluorescence, overnight;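 active means mean inhibition across replicates of 30% or more, regardless of how many single replicates reach that level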;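 further: positive control wells lacked labelled fibronectin entirely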
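Assay system: AH1F fibroblasts / Quantity: 10000 cells per well / Medium: DMEM plus 2% serum, read in PBS / Reagent: labelled fibronectin 24 nM / Dosing: single dose, pinned / Times: 1 h cell attachment, overnight exposure to compound and label / Signal: fluorescence, ex 485 nm, em 525 nm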
Yeast cmpd fluor = flagged as fluorescent in efflux inhibitor counter-screen; fluorescence ratio to DMSO, % at 10 µM; shares compounds with Efflux pump mplx; AID 588517; S. cerevisiae AD/pABC3, compound fluorescence, flow cytometry; hit rate 4% among 1,700;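 active means fluorescence ratio to DMSO above its plate's cutoff, the plate mean ratio plus 5 SD, cut at about 210% in these data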;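 further: unstained yeast with no Nile Red so the signal is compound autofluorescence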
CaMdr1 efflux inh = Candida Mdr1 efflux pump inhibition. shares compounds with Efflux pump mplx. S. cerevisiae AD/CaMDR1, Nile Red efflux, flow cytometry. inhibition, % at 10 µM. hit rate 1% among 1,700; in the data active means inhibition above about 26%;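 further: 0% = DMSO vehicle and 100% = reference inhibitor; higher means more Nile Red retained so more efflux inhibition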
Cdr2 pump inh = Candida Cdr2 efflux pump inhibition. shares compounds with Efflux pump mplx. S. cerevisiae AD/CaCDR2, Nile Red retention, flow cytometry. Nile Red retention ratio vs DMSO, % at 10 µM. hit rate 4% among 1,700. AID 588520; in the data active means Nile Red retention ratio vs DMSO above about 190%;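 further: higher ratio means more blocking of Cdr2 efflux of the dye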
CaCdr1 efflux inh = Candida Cdr1 efflux pump inhibition; inhibition, % at 10 µM; S. cerevisiae AD/CaCDR1, Nile Red efflux, flow cytometry; shares compounds with Efflux pump mplx; hit rate 1% among 1,700; AID 588522;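 active means inhibition above the screen-wide mean plus twice its standard deviation, cut at about 32% in these data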
* marks the source's active call; other numbers are inactive results; / = no result given; + = active, no number; ! = not active in a repeat.

SMILES	SR-BI uptake up	SR-BI DiI inh	CaV13 ICDI inh	Efflux pump mplx	FN deposition inh	Yeast cmpd fluor	CaMdr1 efflux inh	Cdr2 pump inh	CaCdr1 efflux inh
CCSc1nnc(NC(NC(C)=O)(C(F)(F)F)C(F)(F)F)s1	6	-6	-3	14*	-16	117	1	131	1
CNC(=O)C[C@@H]1CC[C@H]2[C@@H](COc3ccc(NC(=O)c4ccccc4Cl)cc3C(=O)N2C)O1	/	/	/	/	1	/	/	/	/
O=c1c2ccccc2nnn1Cc1ccccn1	20	-20	-7	8.2*	/	100	0	98	0
CNC[C@@H]1Oc2ncccc2C(=O)N(C)C[C@H]1C	/	/	/	/	3	/	/	/	/
CC(C)c1ccc(C(=O)NC(=S)Nc2ccc3[nH]c(=O)[nH]c3c2)cc1	/	/	-5	0	-4	108	0	112	0
COC(=O)c1ccc(C2/C(=C(\O)c3cccc(OC)c3)C(=O)C(=O)N2CCCN2CCOCC2)cc1 (configuration not stated)	23	-23	-3	9.7*	-6	116	0	96	0
O=Cc1cccc(Oc2ccc([N+](=O)[O-])cc2[N+](=O)[O-])c1	-7	7	-6	0.7*	/	100	0	101	0
O=C(COc1ccc(Cl)cc1Cl)NN1C(=O)/C(=C\c2ccc(Cl)cc2)SC1=S	9	-9	-7	0	/	99	0	107	0
C[C@H](CO)N1C[C@H](C)[C@H](CN(C)Cc2ccc(Cl)c(Cl)c2)OCCCC[C@H](C)Oc2ccc(NC(=O)Nc3ccccc3)cc2C1=O	/	/	/	/	-5	/	/	/	/
Cc1ccc(Cn2nnc3c(=O)[nH]c(C4CCN(S(=O)(=O)c5ccc(F)cc5)CC4)nc32)cc1	-2	2	-9	0	/	100	0	116	0
CCCCCCCCCCCCCCCCn1cc[n+](C)c1	3	-3	-4	2.7*!	34*	100	0	110	0
CC(C)CC#Cc1ccc2c(c1)O[C@@H](CN(C)C(=O)CN(C)C)[C@@H](C)CN([C@@H](C)CO)S2(=O)=O	/	/	/	/	1	/	/	/	/
CCCNC(=O)C[C@H]1CC[C@H]2[C@H](COc3ccc(NC(=O)c4cccc(C(F)(F)F)c4)cc3C(=O)N2C)O1	/	/	/	/	-17	/	/	/	/
Cc1cc(C)n(CC(=O)N/N=C/c2cc([N+](=O)[O-])ccc2O)n1	44	-44	-3	19*	-6	110	0	109	0
CCCCNC(=O)c1ccc(Cn2c(=S)[nH]c3c([nH]c4ccc(OC)cc43)c2=O)cc1	-36	36	-2	8.2*	-4	100	0	96	0
Cc1noc(C)c1S(=O)(=O)N(C)C[C@H]1Oc2ccc(NC(=O)Nc3ccc4c(c3)OCO4)cc2C(=O)N([C@H](C)CO)C[C@@H]1C	/	/	/	/	-11	/	/	/	/
CCN(Cc1nc2cc(Cl)ccc2c(=O)[nH]1)C(=O)c1cccc(NC(=O)c2cccs2)c1	-25	25	-5	1	3	/	/	/	/
O=C(O)c1cc(NS(=O)(=O)c2ccc(N3CCCCC3)c([N+](=O)[O-])c2)cc(C(=O)O)c1	21	-21	-4	11*	2	103	0	107	0
CCC(Sc1nc2cc(OC)c(OC)cc2c(=O)n1CCc1ccc(OC)c(OC)c1)C(=O)NCCOC (configuration not stated)	-6	6	-6	1.3*	/	93	0	107	0
Cn1nc(C(F)(F)F)c2cc(C(=O)Nc3ccc(F)cc3F)sc21	-56	56	-5	0	/	/	/	/	/
O=C(NCCCN1CCOCC1)C(=O)N/N=C/c1ccccc1O	/	/	-5	0.8*	7	111	0	101	0
CCCCCCOC(=O)C[N+](C)(C)CCOC1CC2CCC1(C)C2(C)C (configuration not stated)	1	-1	-3	2.6*	5	108	0	+	0
COC(=O)C1=C(C)OC(N)=C(C#N)C1c1c(C)nn(C)c1C (configuration not stated)	18	-18	-1	6.5*	-3	96	0	107	0
CC(C)CC#Cc1ccc2c(c1)O[C@@H](CN(C)C(=O)C1CCCCC1)[C@@H](C)CN([C@H](C)CO)S2(=O)=O	/	/	/	/	-7	/	/	/	/
CC(=O)N/C(=C\c1ccccc1)C(=O)OCc1ccc(C)cc1	17	-17	-7	0	4	/	/	/	/
SMILES	SR-BI uptake up	SR-BI DiI inh	CaV13 ICDI inh	Efflux pump mplx	FN deposition inh	Yeast cmpd fluor	CaMdr1 efflux inh	Cdr2 pump inh	CaCdr1 efflux inh
NC1=NC[C@H](Cc2ccc(O)cc2)N1CCCCC1CCCCC1	-3	3	3	1	-7	98	0	+	0
COCCCn1c(SCC(=O)OC2CCCCC2)nnc1-c1ccco1	-9	9	-7	0	/	/	/	/	/
CCc1nnc(NS(=O)(=O)c2ccc(NC(=S)NC(=O)/C=C/c3ccccc3)cc2)s1	2	-2	-6	5.8*	4	113	0	123	0
C/C=C/c1ccc([C@H]2[C@@H](CO)N3C(=O)CN(C(=O)Nc4cccc(OC)c4)C[C@@H]23)cc1	/	/	/	/	4	/	/	/	/
O=C(CSC1=Nc2ccccc2C2=NC(CC(=O)N3CCN(c4ccccc4)CC3)C(=O)N12)NCC1CCCO1 (configuration not stated)	9	-9	-3	0.8*	-4	99	0	101	0
CC12C(=O)N(c3nccs3)C(=O)C1(C)C1CCC2O1 (configuration not stated)	/	/	-11	/	12	/	/	/	/
Cc1nc2ccccc2n1CCc1nc2c3ccccc3nc(SCC(=O)NCc3ccco3)n2n1	14	-14	-4	1.2*	-10	104	0	116	0
Cc1ccc(C2=NN(S(C)(=O)=O)C(c3cccs3)C2)cc1 (configuration not stated)	3	-3	/	0	/	/	/	/	/
CCOCCCNC(=O)c1ccc(Cn2c(=S)[nH]c3c([nH]c4ccc(OC)cc43)c2=O)cc1	0	0	-5	0	9	/	/	/	/
Cn1c(-c2ccccc2)cnc1SCC(=O)N1CCCc2ccccc21	18	-18	-18	15*	9	108	0	116	0
CCC(CC)c1nnc(NC(=O)c2cccc(S(=O)(=O)N3CCc4ccccc43)c2)s1	22	-22	-7	0	/	/	/	/	/
COCC(=O)Nc1ccc2c(c1)C(=O)N(C)[C@@H]1CC[C@H](CC(=O)NCC(F)(F)F)O[C@@H]1CO2	/	/	/	/	-27	/	/	/	/
C[C@H](CO)N1C[C@H](C)[C@H](CN(C)S(=O)(=O)c2ccc(F)cc2)Oc2cc(C#Cc3ccc(F)cc3)ccc2S1(=O)=O	/	/	/	/	2	/	/	/	/

Screening results (PubChem)
